Measured values from PMC12216437 (Scientific Reports, 2025).
Converted amounts (≈) assume the structure as drawn. Non-standard residues stand in square brackets, D forms with d. Residues, ends and D or L forms follow the SMILES beside them. hArg = N=C(N)NCCCC[C@H](N)C(=O)O

Experiments:
E. coli ATCC 8739 [1] = assay: Resistance development assay; format: cell-based; conditions: for fold increase in MIC: E. coli ATCC 8739, sub-MIC exposure; for MIC: Escherichia coli, ATCC8739
E. coli ATCC 8739 [2] = assay: Thermal and trypsin sensitivity; format: cell-based; conditions: for MIC, 80 °C: E. coli ATCC 8739, peptide heated at 80 °C for 10 min, no trypsin; for MBC, Control / MIC, Control: E. coli ATCC 8739, untreated peptide
LPS-binding assay = conditions: BC displacement, peptide 0.5-32 μM
How it was run: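 BODIPY-TR cadaverine displacement: LPS (25 µg/mL) preincubated with BC dye (2.5 µg/mL) for 4 h at room temperature. Peptides, with melittin as positive control, prepared at 0.5–32 µM in Tris–HCl pH 7.4 and combined with LPS–BC mixture for 1 h at 37 °C. Fluorescence read at ex 590/em 645 nm; triplicates, independent experiments.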

E. coli ATCC 8739 [3] = assay: Cytoplasmic membrane depolarization assay; format: cell-based; conditions: E. coli ATCC 8739, membrane depolarisation
How it was run: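 E. coli ATCC 8739 washed twice and resuspended to OD600 0.05 in 5 mM HEPES (pH 7.4) with 20 mM glucose and 100 mM KCl. Cells incubated 1 h in the dark with Disc3(5) solution (20 µM). Baseline read every 1 min for 5 min ([…]/em 645 nm). Peptide at various concentrations or melittin control then added; read every 1 min for 15 min.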

E. coli ATCC 8739 [4] = assay: Salts and serum sensitivity; format: cell-based; conditions: for MIC, NH4+: E. coli ATCC 8739, 6 μM NH4Cl; for MIC, Zn2+: E. coli ATCC 8739, 8 mM ZnCl2; for MBC, Serum 10% / MIC, Serum 10%: E. coli ATCC 8739, 10% FBS
[5] = test system: Wax Moth Larvae (Galleria mellonella); assay: In vivo toxicity in larvae; conditions: uninfected larvae, 4 × MIC of peptide 7, five-day observation
How it was run: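 Uninfected Galleria mellonella larvae (250 ± 20 mg), ten per group, given test compound at 4 × MIC; PBS as vehicle-only group. Kept at 24 °C and survival scored every 24 h for five days.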

[6] = E. coli ATCC 8739, 2.5 mM CaCl2

CO/N=C(\C(=O)N[C@@H]1C(=O)N2C(C(=O)O)=C(COC(C)=O)CS[C@H]12)c1csc(N)n1 [Cefotaxime]
fold increase in MIC (E. coli ATCC 8739 [1]; twenty passages (twenty days)): 32 fold | MIC (E. coli ATCC 8739 [1]): 1 µM (≈ 0.455 µg/mL)

CNC(C)C1CCC(N)C(OC2C(N)CC(N)C(OC3OCC(C)(O)C(NC)C3O)C2O)O1 (stereo not drawn) [Gentamicin]
fold increase in MIC (E. coli ATCC 8739 [1]; twenty passages (twenty days)): 32 fold | MIC (E. coli ATCC 8739 [1]): 2 µM (≈ 0.955 µg/mL)

CC[C@H](C)[C@H](NC(=O)CN)C(=O)NCC(=O)N[C@@H](C)C(=O)N[C@H](C(=O)N[C@@H](CC(C)C)C(=O)N[C@@H](CCCCN)C(=O)N[C@H](C(=O)N[C@@H](CC(C)C)C(=O)N[C@H](C(=O)N[C@H](C(=O)NCC(=O)N[C@@H](CC(C)C)C(=O)N1CCC[C@H]1C(=O)N[C@@H](C)C(=O)N[C@@H](CC(C)C)C(=O)N[C@H](C(=O)N[C@@H](CO)C(=O)N[C@@H](Cc1c[nH]c2ccccc12)C(=O)N[C@H](C(=O)N[C@@H](CCCCN)C(=O)N[C@@H](CCCNC(=N)N)C(=O)N[C@@H](CCCCN)C(=O)N[C@@H](CCCNC(=N)N)C(=O)N[C@@H](CCC(N)=O)C(=O)N[C@@H](CCC(N)=O)C(N)=O)[C@@H](C)CC)[C@@H](C)CC)[C@@H](C)O)[C@@H](C)O)C(C)C)C(C)C [Melittin]
fold increase of MIC and MBC values (E. coli ATCC 8739 [2]; E. coli ATCC 8739, 0.25 mg/mL trypsin): 32 fold | MIC, 80 °C (E. coli ATCC 8739 [2]): 2 µM (≈ 5.69 µg/mL) | MBC, Control (E. coli ATCC 8739 [2]): 2 µM (≈ 5.69 µg/mL) | MIC, Control (E. coli ATCC 8739 [2]): 2 µM (≈ 5.69 µg/mL) | concentration at which LPS-binding affinity peaked (LPS-binding assay): 16 µM | concentration at maximum Disc3(5) fluorescence (E. coli ATCC 8739 [3]): 2 µM | incubation time to maximum Disc3(5) fluorescence (E. coli ATCC 8739 [3]): 3 min

CCn1cc(C(=O)O)c(=O)c2cc(F)c(N3CCNCC3)cc21 [Norfloxacin]
fold increase in MIC (E. coli ATCC 8739 [1]; twenty passages (twenty days)): 512 fold | MIC (E. coli ATCC 8739 [1]): 0.25 µM (≈ 0.0798 µg/mL)

C[C@H](NC(=O)[C@H](Cc1c[nH]c2ccccc12)NC(=O)CNC(=O)[C@H](CCCNC(=N)N)NC(=O)[C@H](Cc1c[nH]c2ccccc12)NC(=O)[C@H](Cc1c[nH]c2ccccc12)NC(=O)[C@H](CO)NC(=O)[C@H](CO)NC(=O)[C@H](Cc1c[nH]c2ccccc12)NC(=O)CN)C(=O)N[C@@H](CCCCN)C(=O)N[C@@H](Cc1c[nH]c2ccccc12)C(=O)N[C@@H](C)C(=O)N[C@@H](CO)C(=O)N[C@@H](CCCCN)C(=O)NCC(=O)N[C@@H](Cc1c[nH]c2ccccc12)C(=O)NCC(=O)N[C@@H](CCCCN)C(N)=O [Peptide 6, [Trp^2,5,6,9,12,17]-des-(Asp20-Cys37)-E2P] (H-GWSSWWRGWAKWASKGWGK-NH2)
MIC, NH4+ (E. coli ATCC 8739 [4]): 4 µM | MBC, Mg2+ (E. coli ATCC 8739 [4]; E. coli ATCC 8739, 1 mM MgCl2): 32 µM | MIC, Mg2+ (E. coli ATCC 8739 [4]; E. coli ATCC 8739, 1 mM MgCl2): 32 µM | MIC, Zn2+ (E. coli ATCC 8739 [4]): 4 µM | MBC, Serum 10% (E. coli ATCC 8739 [4]): 4 µM | MIC, Serum 10% (E. coli ATCC 8739 [4]): 4 µM | MBC, Serum 20% (E. coli ATCC 8739 [4]; E. coli ATCC 8739, 20% FBS): 8 µM | MIC, Serum 20% (E. coli ATCC 8739 [4]; E. coli ATCC 8739, 20% FBS): 8 µM

CC[C@H](C)[C@H](NC(=O)[C@H](CO)NC(=O)[C@H](CO)NC(=O)[C@H](Cc1ccccc1)NC(=O)CN)C(=O)N[C@@H](Cc1ccccc1)C(=O)N[C@@H](CCCCNC(=N)N)C(=O)NCC(=O)N[C@H](C(=O)N[C@@H](C)C(=O)N[C@@H](CCCCNC(=N)N)C(=O)N[C@@H](Cc1ccccc1)C(=O)N[C@@H](C)C(=O)N[C@@H](CO)C(=O)N[C@@H](CCCCNC(=N)N)C(=O)NCC(=O)N[C@@H](CC(C)C)C(=O)NCC(=O)N[C@@H](CCCCNC(=N)N)C(N)=O)C(C)C [Peptide 7, [hArg^7,11,15,19]-des-(Asp20-Cys37)-E2P] (H-GFSSIF[hArg]GVA[hArg]FAS[hArg]GLG[hArg]-NH2)
MIC, 80 °C (E. coli ATCC 8739 [2]): 2 µM (≈ 4.19 µg/mL) | MBC, Control (E. coli ATCC 8739 [2]): 2 µM (≈ 4.19 µg/mL) | MIC, Control (E. coli ATCC 8739 [2]): 2 µM (≈ 4.19 µg/mL) | MIC, Fe3+ (E. coli ATCC 8739 [4]; E. coli ATCC 8739, 4 μM FeCl3): 2 µM | MIC, NH4+ (E. coli ATCC 8739 [4]): 2 µM | MIC, K+ (E. coli ATCC 8739 [4]; E. coli ATCC 8739, 0.5 mM KCl): 2 µM | MIC, Mg2+ (E. coli ATCC 8739 [4]; E. coli ATCC 8739, 1 mM MgCl2): 8 µM | MBC, Ca2+ (E. coli ATCC 8739 [4]; [6]): 64 µM | MIC, Ca2+ (E. coli ATCC 8739 [4]; [6]): 64 µM | MIC, Zn2+ (E. coli ATCC 8739 [4]): 4 µM | MBC, Serum 10% (E. coli ATCC 8739 [4]): 4 µM | MIC, Serum 10% (E. coli ATCC 8739 [4]): 4 µM | effect on survival of larvae (toxicity) [5]: did not affect the survival of the larvae

CO[C@H]1/C=C/O[C@@]2(C)Oc3c(C)c(O)c4c(O)c(c(/C=N/N5CCN(C)CC5)c(O)c4c3C2=O)NC(=O)/C(C)=C\C=C\[C@H](C)[C@H](O)[C@@H](C)[C@@H](O)[C@@H](C)[C@H](OC(C)=O)[C@@H]1C [Rifampicin]
fold increase in MIC (E. coli ATCC 8739 [1]; within five passages): 512 fold | MIC (E. coli ATCC 8739 [1]): 8 µM (≈ 6.58 µg/mL)
